# Compound activity from PubChem.
# Shown are actives, neighbours in structure and some others; about 0.88% of the full set was active somewhere.
# CCR6 antagonist – antagonists of human CCR6 receptor; CHO-K1 CCR6 PathHunter beta-arrestin, luminescence, CCL20-stimulated; inhibition, % at 20 µM; 0.49% of 340,000 active; AID 493098;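 active = compounds whose inhibition of the agonist-driven luminescence signal at 20 µM reaches about 50%, limit read from the data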;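 note: cells stimulated with CCL20 at 14 nM final; plate controls were DMSO with CCL20 for no effect and DMSO without agonist for full effect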
# CXCR6 block – CXCR6 (human) receptor inhibition. O00574. CHO-K1 PathHunter CXCR6 beta-arrestin, luminescence. inhibition, % at 20 µM. 0.36% of 360,000 active. AID 602244; in the data active = inhibition above about 34%, passing the limit was not always enough;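 note: antagonist mode with CXCL16 agonist at 10 nM final; 0% = 10 nM CXCL16 with DMSO and 100% = unstimulated wells without agonist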
# Target sequence (O00574 whole entry, looked up): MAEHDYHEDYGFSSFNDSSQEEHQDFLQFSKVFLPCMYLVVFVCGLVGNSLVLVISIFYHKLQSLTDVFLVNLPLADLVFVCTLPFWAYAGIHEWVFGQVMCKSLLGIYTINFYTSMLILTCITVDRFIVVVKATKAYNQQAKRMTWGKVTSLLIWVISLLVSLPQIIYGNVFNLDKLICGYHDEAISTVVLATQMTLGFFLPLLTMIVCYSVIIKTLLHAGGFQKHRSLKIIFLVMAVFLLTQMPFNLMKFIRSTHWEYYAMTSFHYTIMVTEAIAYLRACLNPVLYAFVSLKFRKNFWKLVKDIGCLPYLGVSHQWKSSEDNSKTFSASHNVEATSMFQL
# APJ agonist – activates the human apelin receptor APJ; CHO-K1 APJ PathHunter beta-arrestin, luminescence; 0% DMSO wells, 100% apelin; P35414; AID 2520; 0.11% of 330,000 active; activation, % at 20 µM;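 active = activation more than six SD over the plate average, tested at 20 µM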;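 note: 0% = DMSO alone and 100% = apelin-13 at 10 nM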
#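 Test system: CHO-K1 APJ beta-arrestin complementation cell line. Amount: cell density 1000 per well. Controls: DMSO negative, 10 nM Apelin-13 positive. Signal: luminescent beta-gal fragment complementation, chemiluminescent substrate. Read-out basis: agonist-driven arrestin binding to APJ. Timing: compound stimulation 90 min at 25 °C, detection 60 min.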
# APJ antag – antagonists of human APJ apelin receptor. P35414. AID 2521. 0.32% of 330,000 active. CHO-K1 APJ beta-arrestin complementation, luminescence. inhibition, % at 20 µM;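 active = inhibition above about 40% at 20 µM, limit read from the data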;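 note: cells challenged with 10 nM apelin-13 agonist together with compound; plate controls were apelin-13 plus DMSO wells for no effect and DMSO wells lacking apelin-13 for full effect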
# PKA-R2B activ – activators of human PKA-R2B complex; P22694+P31323; PKA-R2B holoenzyme dissociation, Cy5-IP20 fluorescence polarization; R2B truncated from residue 108, S112A mutant; 0% DMSO only, 100% 113 µM cGMP; activation, % at 11.4 µM; 0.079% of 340,000 active;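 active = activation above a cutoff set at the mean over all compounds plus 3 SD, cut at about 18% in these data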;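 note: higher means more holoenzyme dissociation and a rise in polarization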
# PKA-R1A act – activators of PKA-R1A complex; activation, % at 11.4 µM; 0.083% of 340,000 active; PKA-R1A dissociation, Cy5-IP20 fluorescence polarization; scaled: DMSO 0%, 113 µM cGMP 100%; P00514+P68181;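 active = percent activation above the mean of all tested compounds plus 3 SD, cut at about 19% in these data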;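 note: higher means more PKAc released from R1A so a rise in polarization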
# The depositor's hits bear a star; x = no result shown.
SMILES,CCR6 antagonist,CXCR6 block,APJ agonist,APJ antag,PKA-R2B activ,PKA-R1A act
C=CCN1C(=O)/C(=N/n2cnnc2)c2ccccc21,21,6,-3,9,-5,1
Cc1ccc(C2C3CN(C(C)C)CC=C3C(C#N)=C(N)C2(C#N)C#N)cc1 (stereo not given),60*,53*,-11,36,0,-2
C=CCN(CC=C)S(=O)(=O)c1ccc(NC(=S)NC(=O)/C=C/c2cccc3ccccc23)cc1,52*,4,-3,28,-4,-8
CCOC(=O)[C@]12CCCC=C1N(Cc1cccc3ccccc13)C(=O)[C@H](CC(=O)NCc1cccs1)C2,x,6,x,x,x,x
C/C(=N/Nc1ccc([N+](=O)[O-])cc1)c1c[nH]c2ccccc12,70*,38,-9,37,-11,-9
CC(C)C[C@H]1COc2cccc(N(C)CCO)c2S(=O)(=O)N1,x,-5,x,x,x,x
c1ccc(N=NC2=NN(c3ccccc3)CS2)cc1,x,42*,x,x,1,5
Cc1ccc(O)c(C2=NNC(c3ccc(Cl)cc3)C2)c1 (stereo not given),18,17,-4,70*,3,-9
O=C(NC(=S)Nc1ccc2oc(-c3cccnc3)nc2c1)c1cccc(Cl)c1,54*,32,0,20,-4,-1
COc1ccccc1N=Cc1c(C)[nH]n(-c2ccc(C)cc2C)c1=O,14,0,-3,9,6,-1
COC(=O)[C@]12CCCCC=C1N(CCC1=CCCCC1)C(=O)[C@H](CC(=O)NCCCCc1ccccc1)C2,x,26,x,x,x,x
Cc1c(C)c2ccc(OCC(=O)NCCc3c[nH]c4ccccc34)cc2oc1=O,x,1,x,x,x,x
CCc1n[nH]c(=S)n1/N=C/c1cc(OC)cc([N+](=O)[O-])c1O,62*,40,-6,42*,-3,-14
O=C(CCC(=O)N1CCOc2ccccc21)NCCCN1CCN(Cc2ccccc2)CC1,10,-8,-1,-8,-2,1
C/C(=N/Nc1ccc([N+](=O)[O-])cc1)c1ccc(C)cc1C,25,2,-2,18,-10,-9
Cc1ccccc1N=Nc1ccc(O)c2ncccc12,48,14,x,x,0,-14
N#C/C(=C(/O)c1ccc([N+](=O)[O-])s1)c1nc2ccccc2[nH]1,63*,33,1,18,-3,-3
O=c1c(Br)ccc(Br)cc1Br,111*,95*,x,x,-2,-2
COC(=O)c1ccc(CNC(=O)CCNC(=O)c2ccco2)cc1,6,-4,-3,10,-5,4
O=C1C(Cl)=C(N2CCCCC2)C(=O)C(Cl)=C1c1cnc(N2CCCCC2)s1,70*,14,7,-16,1,-6
Cc1ccnc(SC2CC(=O)N(c3ccc(F)cc3)C2=O)n1 (stereo not given),12,-4,-2,4,9,-3
Cc1ccc(Nc2c(-c3ccccn3)nc3cccc(C)n23)cc1,64*,42*,-10,23,6,-9
N#C/C(=C\c1ccc(-c2ccc(F)cc2)o1)C(=O)Nc1nc(-c2cccs2)cs1,55*,26,-7,30,4,1
O=C(N=Nc1c(O)[nH]c2ccc([N+](=O)[O-])cc12)c1cc(-c2ccccc2Cl)nc2ccccc12,65*,36,-2,13,-6,-2
Cc1[nH]c2ccccc2c1/C=N/Nc1ccc([N+](=O)[O-])cc1,65*,38,x,x,-4,-3
SMILES,CCR6 antagonist,CXCR6 block,APJ agonist,APJ antag,PKA-R2B activ,PKA-R1A act
O=C1/C(=C\c2ccccc2)CN(C(=O)CCN2CCCCC2)C/C1=C/c1ccccc1,82*,66*,x,x,5,0
FC(F)(F)c1cnc(NNC(=S)Nc2ccccc2Cl)c(Cl)c1,85*,82*,1,37,-1,-12
Cc1c(C(=O)NC(=S)Nc2ccc(NC(=O)c3cccs3)cc2)cccc1[N+](=O)[O-],58*,17,-6,21,-11,-9
O=C1CC(=O)N(CCNc2ncc(C(F)(F)F)cc2Cl)C(=O)N1,6,6,3,1,5,-5
CC1(C)CC(Cc2ccc(Cl)nc2)N(C(=O)OC(C)(C)C)C1 (stereo not given),x,6,x,x,6,-7
CC(C)=NNc1cnnc2ccc([N+](=O)[O-])cc12,x,8,x,x,x,x
Cc1ccc(O)c(N)c1,-11,-9,1,-17,4,-6
C#CCOCCOCCOCCNc1nc(N2CCN(C(=O)CCCCCCCCCCNC(=O)[C@H]([C@@H](C)CC)n3cc(CCCCN=C(N)N)nn3)CC2)nc(N2CCN(C(=O)CCCCCCCCCCNC(=O)[C@H](CCCN=C(N)N)n3cc(C[C@@H](C)CC)nn3)CC2)n1,x,x,73*,35,x,x
CC(Oc1ccccc1)C(=O)NNC(=O)c1ccccn1 (stereo not given),2,-15,0,-16,4,-6
CS(=O)(=O)c1ccc(S(=O)CC(=O)OCc2ccccc2)c([N+](=O)[O-])c1 (stereo not given),x,52*,x,x,-12,-12
COc1ccc(CC(N)c2csc(NC(=O)C(c3ccccc3)c3ccccc3)n2)cc1 (stereo not given),x,-17,x,x,x,x
N#Cc1cc(-c2ccccc2)nnc1Oc1ccccc1,-1,-1,1,11,-18,-22
CC1C(O)=C(c2ccccc2)P(=O)(Cc2ccccc2)C1C (stereo not given),x,-2,x,x,x,x
Cc1cccc2c1c1ccc3c(c1n2C)C(=O)C=CC3=O,89*,44*,x,x,-1,-10
O=C(Sc1cccc2cccnc12)c1ccc(F)cc1,x,x,-8,44*,x,x
N#C/C(=C(/O)CCl)c1nc2ccccc2[nH]1,16,28,-7,53*,-9,-12
CS(=O)(=O)N(CC(=O)N1CCN(Cc2ccccc2)CC1)c1ccccc1Br,17,-11,0,5,-9,-2
Cc1ccc(Cl)cc1NC1=C/C(=N\S(=O)(=O)c2cccs2)c2ccccc2C1=O,59*,31,-1,39,-3,2
CC(C)(C)OC(=O)C[C@H]1C/C=C\C[C@@H](CC(=O)N(CCO)Cc2ccccc2)C(=O)NC[C@H](c2ccccc2)OC1=O,9,12,-3,19,5,8
COC(=O)c1c(C)oc(C)c1S(=O)(=O)NCc1ccco1,9,-5,0,7,3,4
CCCn1nnc(NC(=S)NC(=O)c2ccc(-c3ccc(Br)cc3)o2)n1,59*,31,-9,14,4,0
Cc1ccc(S(=O)(=O)Nc2cccc3ncccc23)s1,96*,63*,-18,91*,-8,1
